Assay results taken from ChEMBL document CHEMBL2331221, “Potent elastase inhibitors from cyanobacteria: structural basis and mechanisms mediating cytoprotective and anti-inflammatory effects in bronchial epithelial cells” (J Med Chem, 2013).
Active and inactive are the calls of the source. The rule behind the calls is not given here.

Columns and labels:
Chymase = Chymase (Homo sapiens, UniProt P23946); assay: Inhibition of Chymase (unknown origin) using Suc-AAPF-AMC substrate incubated for 15 mins prior to substrate addition measured for 2 hrs
Procedure, shortened: (§1)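 Protease panel screen: enzyme and test inhibitor preincubated 15 min in the enzyme's reaction buffer, then substrate added. Reaction followed for 2 h, and activity was taken from the initial linear portion of the progress-curve slope. Enzyme, substrate, buffer and detection conditions for each target are given only in the paper's supporting table.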

Tryptase gamma = Tryptase gamma (Homo sapiens, UniProt Q9NRR2); assay: Inhibition of Tryptase gamma1 (unknown origin) using Z-GPR-AMC substrate assessed as residual activity at 10 uM incubated for 15 mins prior to substrate addition measured for 2 hrs
Procedure, shortened: (§2)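 Protease panel screen: enzyme and inhibitor preincubated 15 min in reaction buffer, then substrate added; reaction followed for 2 h and the initial linear part of the progress curve used for activity. Enzyme, substrate, buffer and detection details are given only in a supporting table.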

[1] = target: Collagenase 3 (Homo sapiens) (UniProt P45452); assay: Inhibition of MMP13 (unknown origin) using (5-FAM/QXLTM) FRET peptide substrate assessed as residual activity at 10 uM incubated for 15 mins prior to substrate addition measured for 2 hrs; procedure, shortened: as §1
[2] = target: 72 kDa type IV collagenase (Homo sapiens) (UniProt P08253); assay: Inhibition of MMP2 (unknown origin) using (5-FAM/QXLTM) FRET peptide substrate assessed as residual activity at 10 uM incubated for 15 mins prior to substrate addition measured for 2 hrs; procedure, shortened: as §1
[3] = target: T1, Neutrophil elastase (Homo sapiens) (UniProt P08246); conditions: 10 uM
T1 sequence (whole entry): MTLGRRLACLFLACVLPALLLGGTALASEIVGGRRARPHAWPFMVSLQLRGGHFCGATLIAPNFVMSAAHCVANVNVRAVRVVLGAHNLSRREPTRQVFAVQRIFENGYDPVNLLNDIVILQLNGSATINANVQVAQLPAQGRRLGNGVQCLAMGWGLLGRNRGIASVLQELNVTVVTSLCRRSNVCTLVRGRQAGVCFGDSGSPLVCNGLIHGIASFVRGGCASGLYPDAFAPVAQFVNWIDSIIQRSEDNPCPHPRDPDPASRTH

[4] = target: Disintegrin and metalloproteinase domain-containing protein 10 (Homo sapiens) (UniProt O14672); assay: Inhibition of ADAM10 (unknown origin) using MCA-PLAQAV-Dpa-RSSSR-[…] substrate assessed as residual activity at 10 uM incubated for 15 mins prior to substrate addition measured for 2 hrs; procedure, shortened: as §1
[5] = Inhibition of Proteinase K (unknown origin) using H-D-CHA -Ala-Arg-AMC.2AcOH substrate incubated for 15 mins prior to substrate addition measured for 2 hrs; set-up: species or system Homo sapiens; procedure, shortened: as §2
[6] = target: Cathepsin E (Homo sapiens) (UniProt P14091); assay: Inhibition of Cathepsin E (unknown origin) using MCA-KPILFFRLK(Dnp)-D-R-NH2 substrate assessed as residual activity at 10 uM incubated for 15 mins prior to substrate addition measured for 2 hrs; procedure, shortened: as §1
[7] = target: T1, Neutrophil elastase (Homo sapiens); conditions: 10 uM; remark: listed apart in the source
[8] = target: Cathepsin K (Homo sapiens) (UniProt P43235); assay: Inhibition of Cathepsin K (unknown origin) using Z-GPR-AMC substrate assessed as residual activity at 10 uM incubated for 15 mins prior to substrate addition measured for 2 hrs; procedure, shortened: as §1
Coagulation factor XI = Coagulation factor XI (Homo sapiens, UniProt P03951); assay: Inhibition of Factor-11a (unknown origin) using (Boc-Glu(OBzl)-Ala-Arg)-MCA substrate incubated for 15 mins prior to substrate addition measured for 2 hrs; procedure, shortened: as §1
[9] = Inhibition of human pancreatic chymotrypsin assessed as proteolysis using N-succinyl-Ala-Ala-Pro-Phe-p-nitroanilide substrate incubated for 30 mins prior to substrate addition
[10] = target: Cathepsin S (Homo sapiens) (UniProt P25774); assay: Inhibition of Cathepsin S (unknown origin) using Z-FR-AMC substrate assessed as residual activity at 10 uM incubated for 15 mins prior to substrate addition measured for 2 hrs; procedure, shortened: as §1
[11] = target: Matrilysin (Homo sapiens) (UniProt P09237); assay: Inhibition of MMP7 (unknown origin) using (5-FAM/QXLTM) FRET peptide substrate assessed as residual activity at 10 uM incubated for 15 mins prior to substrate addition measured for 2 hrs; procedure, shortened: as §2
[12] = target: Caspase-10 (Homo sapiens) (UniProt Q92851); assay: Inhibition of Caspase 10 (unknown origin) using Ac-LEHD-AMC substrate assessed as residual activity at 10 uM incubated for 15 mins prior to substrate addition measured for 2 hrs; procedure, shortened: as §1
[13] = target: T1, Neutrophil elastase (Homo sapiens); conditions: 10 uM; remark: listed apart in the source
[14] = Inhibition of Thrombin alpha (unknown origin) using H-D-CHA -Ala-Arg-AMC.2AcOH substrate incubated for 15 mins prior to substrate addition measured for 2 hrs; set-up: species or system Homo sapiens; procedure, shortened: as §2
[15] = target: Stromelysin-1 (Homo sapiens) (UniProt P08254); assay: Inhibition of MMP3 (unknown origin) using (5-FAM/QXLTM) FRET peptide substrate assessed as residual activity at 10 uM incubated for 15 mins prior to substrate addition measured for 2 hrs; procedure, shortened: as §1
[16] = target: Tissue-type plasminogen activator (Homo sapiens) (UniProt P00750); assay: Inhibition of tPA (unknown origin) using Z-GPR-AMC substrate assessed as residual activity at 10 uM incubated for 15 mins prior to substrate addition measured for 2 hrs; procedure, shortened: as §2
[17] = Inhibition of porcine pancreatic elastase using Suc-AAA-pNa substrate incubated for 15 mins prior to substrate addition measured for 2 hrs; set-up: species or system Sus scrofa
Procedure, shortened: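 Elastase preincubated with test compound (DMSO) in Tris-HCl pH 8.0 for 15 min at room temperature; N-succinyl-Ala-Ala-Ala-p-nitroanilide then added (2 mM stock in Tris-HCl pH 8.0). Absorbance at 405 nm recorded every 30 s; activity as initial slope, percent of uninhibited reaction.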

Cathepsin K (Homo sapiens), sequence (P43235 whole entry): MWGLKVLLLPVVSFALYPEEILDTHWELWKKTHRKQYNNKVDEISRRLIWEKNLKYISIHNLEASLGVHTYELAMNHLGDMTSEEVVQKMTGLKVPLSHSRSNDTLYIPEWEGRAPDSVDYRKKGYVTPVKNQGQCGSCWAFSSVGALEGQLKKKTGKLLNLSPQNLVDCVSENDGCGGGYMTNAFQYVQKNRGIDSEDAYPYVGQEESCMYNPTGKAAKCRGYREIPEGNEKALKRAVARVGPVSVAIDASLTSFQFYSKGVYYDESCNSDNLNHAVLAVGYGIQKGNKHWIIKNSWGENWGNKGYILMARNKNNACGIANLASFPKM
Tryptase gamma, sequence (Q9NRR2 38-321 limits assumed, other chains not shown): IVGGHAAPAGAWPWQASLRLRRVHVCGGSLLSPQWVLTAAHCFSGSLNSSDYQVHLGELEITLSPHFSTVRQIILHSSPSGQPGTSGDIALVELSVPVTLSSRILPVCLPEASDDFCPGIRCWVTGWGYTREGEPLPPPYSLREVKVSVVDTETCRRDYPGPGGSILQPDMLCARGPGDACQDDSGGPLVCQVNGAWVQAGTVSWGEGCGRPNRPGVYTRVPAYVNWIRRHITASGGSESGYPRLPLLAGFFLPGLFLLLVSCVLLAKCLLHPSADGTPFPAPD
Caspase-10 (Homo sapiens), sequence (Q92851 220-415 limits assumed): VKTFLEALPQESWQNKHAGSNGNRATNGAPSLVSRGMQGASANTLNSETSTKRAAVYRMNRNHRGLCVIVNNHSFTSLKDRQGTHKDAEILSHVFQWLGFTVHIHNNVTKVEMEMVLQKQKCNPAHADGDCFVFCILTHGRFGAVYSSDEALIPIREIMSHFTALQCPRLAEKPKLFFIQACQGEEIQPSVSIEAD
Caspase-10 (Homo sapiens), sequence (Q92851 416-521 limits assumed): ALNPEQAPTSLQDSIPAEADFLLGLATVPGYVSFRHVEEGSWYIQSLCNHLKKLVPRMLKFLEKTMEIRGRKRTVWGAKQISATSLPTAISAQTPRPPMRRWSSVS
72 kDa type IV collagenase (Homo sapiens), sequence (P08253 110-660 limits assumed): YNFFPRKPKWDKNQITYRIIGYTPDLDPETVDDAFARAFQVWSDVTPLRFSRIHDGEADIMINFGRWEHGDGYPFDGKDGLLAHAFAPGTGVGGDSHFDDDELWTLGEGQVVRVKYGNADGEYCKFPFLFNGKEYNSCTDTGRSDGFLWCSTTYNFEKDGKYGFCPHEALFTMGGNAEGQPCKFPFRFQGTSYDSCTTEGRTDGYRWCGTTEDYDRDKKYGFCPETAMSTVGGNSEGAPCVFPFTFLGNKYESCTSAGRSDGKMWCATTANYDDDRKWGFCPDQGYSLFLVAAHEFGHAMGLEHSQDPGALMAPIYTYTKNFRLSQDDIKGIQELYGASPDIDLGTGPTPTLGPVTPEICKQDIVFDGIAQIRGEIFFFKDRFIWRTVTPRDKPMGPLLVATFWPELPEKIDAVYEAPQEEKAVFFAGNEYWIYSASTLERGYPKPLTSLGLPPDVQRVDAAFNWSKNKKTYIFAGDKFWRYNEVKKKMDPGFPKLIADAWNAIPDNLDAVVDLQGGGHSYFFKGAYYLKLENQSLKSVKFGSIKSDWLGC
Tissue-type plasminogen activator (Homo sapiens), sequence (P00750 36-562 limits assumed): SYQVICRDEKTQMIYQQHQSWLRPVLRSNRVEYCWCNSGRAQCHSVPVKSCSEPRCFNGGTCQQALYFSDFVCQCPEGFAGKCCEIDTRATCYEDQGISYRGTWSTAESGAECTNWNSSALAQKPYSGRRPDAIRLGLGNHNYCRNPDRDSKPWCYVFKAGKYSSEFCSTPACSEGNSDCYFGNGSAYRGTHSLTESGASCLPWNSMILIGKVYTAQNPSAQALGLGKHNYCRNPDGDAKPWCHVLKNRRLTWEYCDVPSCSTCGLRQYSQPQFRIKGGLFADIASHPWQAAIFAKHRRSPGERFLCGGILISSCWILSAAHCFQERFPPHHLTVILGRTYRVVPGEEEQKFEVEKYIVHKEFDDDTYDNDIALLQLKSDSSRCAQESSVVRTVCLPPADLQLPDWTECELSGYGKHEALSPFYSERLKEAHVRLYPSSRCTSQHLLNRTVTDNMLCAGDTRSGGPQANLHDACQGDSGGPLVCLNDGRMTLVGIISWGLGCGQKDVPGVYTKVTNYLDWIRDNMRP
Stromelysin-1 (Homo sapiens), sequence (P08254 100-477 limits assumed): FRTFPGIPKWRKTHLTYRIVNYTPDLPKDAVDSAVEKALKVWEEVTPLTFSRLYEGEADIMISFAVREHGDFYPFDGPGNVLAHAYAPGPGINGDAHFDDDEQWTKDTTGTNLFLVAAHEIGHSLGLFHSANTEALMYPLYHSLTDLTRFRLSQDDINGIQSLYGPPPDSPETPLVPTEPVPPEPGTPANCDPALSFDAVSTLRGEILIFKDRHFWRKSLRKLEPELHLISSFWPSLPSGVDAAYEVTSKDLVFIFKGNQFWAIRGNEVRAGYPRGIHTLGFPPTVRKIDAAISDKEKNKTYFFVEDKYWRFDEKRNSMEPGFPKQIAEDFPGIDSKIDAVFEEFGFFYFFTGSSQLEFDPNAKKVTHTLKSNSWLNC
Disintegrin and metalloproteinase domain-containing protein 10 (Homo sapiens), sequence (O14672 whole entry, the tested form may be a part): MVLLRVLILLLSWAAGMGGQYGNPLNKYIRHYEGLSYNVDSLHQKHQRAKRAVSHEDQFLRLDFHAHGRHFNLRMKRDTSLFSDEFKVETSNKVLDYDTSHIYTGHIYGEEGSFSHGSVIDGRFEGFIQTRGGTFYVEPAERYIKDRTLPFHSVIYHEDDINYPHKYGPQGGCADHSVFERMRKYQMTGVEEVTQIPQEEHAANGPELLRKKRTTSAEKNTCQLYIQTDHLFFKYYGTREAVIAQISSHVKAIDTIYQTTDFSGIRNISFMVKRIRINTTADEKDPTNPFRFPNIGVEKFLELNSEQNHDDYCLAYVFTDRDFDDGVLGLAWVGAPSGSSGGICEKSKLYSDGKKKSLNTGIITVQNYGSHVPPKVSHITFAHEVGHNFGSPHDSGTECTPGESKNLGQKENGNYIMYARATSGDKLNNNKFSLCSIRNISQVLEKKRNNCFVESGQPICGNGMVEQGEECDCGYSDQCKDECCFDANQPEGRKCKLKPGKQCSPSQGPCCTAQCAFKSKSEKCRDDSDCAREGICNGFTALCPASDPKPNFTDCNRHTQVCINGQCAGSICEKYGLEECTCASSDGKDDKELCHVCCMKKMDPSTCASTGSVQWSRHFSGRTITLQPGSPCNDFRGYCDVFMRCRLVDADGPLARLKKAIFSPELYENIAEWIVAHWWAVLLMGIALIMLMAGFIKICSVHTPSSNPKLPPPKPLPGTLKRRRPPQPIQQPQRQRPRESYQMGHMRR
Matrilysin (Homo sapiens), sequence (P09237 whole entry): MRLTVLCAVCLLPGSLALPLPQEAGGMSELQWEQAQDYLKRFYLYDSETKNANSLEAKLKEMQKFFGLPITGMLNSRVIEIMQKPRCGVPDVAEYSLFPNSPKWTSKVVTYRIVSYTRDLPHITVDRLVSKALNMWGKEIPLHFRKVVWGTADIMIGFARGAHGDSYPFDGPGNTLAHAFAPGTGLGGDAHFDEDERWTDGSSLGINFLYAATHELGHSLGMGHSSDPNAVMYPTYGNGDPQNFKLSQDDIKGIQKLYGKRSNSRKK
Cathepsin S (Homo sapiens), sequence (P25774 115-331 limits assumed): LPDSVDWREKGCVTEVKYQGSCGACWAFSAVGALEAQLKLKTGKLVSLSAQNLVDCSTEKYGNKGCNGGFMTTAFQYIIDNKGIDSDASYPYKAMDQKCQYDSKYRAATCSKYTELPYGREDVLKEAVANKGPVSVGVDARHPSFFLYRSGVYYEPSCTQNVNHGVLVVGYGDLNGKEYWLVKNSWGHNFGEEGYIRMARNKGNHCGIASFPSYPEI
Cathepsin E (Homo sapiens), sequence (P14091 whole entry): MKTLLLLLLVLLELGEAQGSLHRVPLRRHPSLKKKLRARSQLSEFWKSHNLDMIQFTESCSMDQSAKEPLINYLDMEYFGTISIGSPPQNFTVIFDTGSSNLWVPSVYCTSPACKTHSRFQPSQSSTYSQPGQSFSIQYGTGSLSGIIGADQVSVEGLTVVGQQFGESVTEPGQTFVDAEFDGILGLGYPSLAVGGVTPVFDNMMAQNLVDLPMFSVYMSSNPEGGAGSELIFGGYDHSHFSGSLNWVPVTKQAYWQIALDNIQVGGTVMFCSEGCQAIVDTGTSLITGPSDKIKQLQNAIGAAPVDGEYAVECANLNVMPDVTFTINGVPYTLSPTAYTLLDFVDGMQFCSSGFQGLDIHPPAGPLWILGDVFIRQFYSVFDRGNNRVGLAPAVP
Coagulation factor XI, sequence (P03951 19-387 limits assumed): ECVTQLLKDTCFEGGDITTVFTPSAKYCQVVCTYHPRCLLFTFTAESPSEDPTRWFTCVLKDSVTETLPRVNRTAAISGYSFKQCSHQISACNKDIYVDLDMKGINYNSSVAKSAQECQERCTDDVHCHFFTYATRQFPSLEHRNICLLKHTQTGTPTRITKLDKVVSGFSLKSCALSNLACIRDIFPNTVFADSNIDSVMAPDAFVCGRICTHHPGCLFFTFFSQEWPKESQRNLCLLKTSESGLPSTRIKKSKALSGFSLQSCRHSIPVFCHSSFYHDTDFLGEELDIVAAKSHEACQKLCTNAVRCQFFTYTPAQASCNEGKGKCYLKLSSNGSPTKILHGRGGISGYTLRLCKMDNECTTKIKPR
Coagulation factor XI, sequence (P03951 388-625 limits assumed): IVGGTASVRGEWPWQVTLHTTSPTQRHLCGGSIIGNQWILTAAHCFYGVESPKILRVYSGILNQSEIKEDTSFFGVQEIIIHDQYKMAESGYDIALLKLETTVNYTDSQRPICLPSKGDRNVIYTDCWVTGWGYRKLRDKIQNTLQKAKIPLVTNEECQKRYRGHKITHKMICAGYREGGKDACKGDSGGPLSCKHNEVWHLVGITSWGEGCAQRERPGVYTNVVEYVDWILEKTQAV
Chymase, sequence (P23946 whole entry): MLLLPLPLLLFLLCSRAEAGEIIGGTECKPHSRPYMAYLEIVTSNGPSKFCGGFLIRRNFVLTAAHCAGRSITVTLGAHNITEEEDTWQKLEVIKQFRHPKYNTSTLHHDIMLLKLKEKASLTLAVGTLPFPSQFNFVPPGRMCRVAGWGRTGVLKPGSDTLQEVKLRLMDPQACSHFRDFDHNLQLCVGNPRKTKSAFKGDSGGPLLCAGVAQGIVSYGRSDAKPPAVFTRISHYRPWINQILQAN

Structure (SMILES): C/C=C1\NC(=O)[C@@H](NC(=O)[C@@H](NC(=O)[C@@H](COS(=O)(=O)[O-])OC)C(C)C)[C@@H](C)OC(=O)[C@H]([C@H](C)CC)NC(=O)[C@H](Cc2ccccc2)N(C)C(=O)[C@H](Cc2ccccc2)N2C(=O)[C@H](CC[C@H]2O)NC1=O.[Na+] [Symplostatin 5]
- IC50 (Chymase): < 10 µM
- Activity (Tryptase gamma): 100%
- Activity [1]: 100%
- Activity [2]: 100%
- inhibition [3]: Active
- Activity [4]: 100%
- pIC50 [5]: < 5
- Activity [6]: 100%
- inhibition [7]: Active
- Activity [8]: 100%
- IC50 (Coagulation factor XI): < 10 µM
- IC50 [9]: > 10 µM
- Activity [10]: 100%
- Activity [11]: 100%
- Activity [12]: 100%
- inhibition [13]: Active
- pIC50 [14]: > 5
- Activity [15]: 100%
- Activity [16]: 100%
- pIC50 [17]: > 5
